The values that follow come from paper PMC4529372 (Biological psychiatry, 2015).

By inhibition is commonly meant the relative decrease from the control value, in per cent. What is called IC50 is the point on the concentration scale where inhibition reaches its midpoint.

For test [1], the system named is hmGluR2/hCaR*. Description: fluorescence-based functional assay, HEK […] cells. It counts as cell-based, Homo sapiens. Particulars: read-out: Effect; positive allosteric modulator; with 0.02 μM DCG-IV as agonist.
Test [2] concerns the target T1, Adenosine A3 (Homo sapiens, UniProt P0DMS8).
T1 sequence (P0DMS8 1-318): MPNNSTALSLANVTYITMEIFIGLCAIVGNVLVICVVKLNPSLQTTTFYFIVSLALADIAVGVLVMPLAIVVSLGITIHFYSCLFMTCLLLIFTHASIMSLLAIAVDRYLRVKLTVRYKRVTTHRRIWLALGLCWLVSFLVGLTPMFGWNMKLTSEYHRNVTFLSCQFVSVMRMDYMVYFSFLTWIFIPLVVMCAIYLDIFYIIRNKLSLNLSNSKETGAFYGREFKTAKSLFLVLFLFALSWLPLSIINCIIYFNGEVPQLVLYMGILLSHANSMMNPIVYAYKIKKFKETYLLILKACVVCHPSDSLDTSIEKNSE
Description: radioligand binding displacement. Particulars: read-out: % inhibition at 10 μM. A digest of the protocol:
(§1)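 Off-target screen by radioligand binding displacement, run per published methods with reference standards in each assay. […] Recombinant human targets were expressed in CHO-K1 cells (A3, dopamine transporter), Sf9 insect cells (α2A), CHO cells (DOP) and MDCK cells (norepinephrine transporter). IC50, where determined, came from non-linear least-squares regression.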

The target in test [3] is Norepinephrine transporter (Homo sapiens, UniProt P23975). Description: radioligand binding displacement. In short, it runs like this: as §1

Each structure is given as a SMILES string.

Norepinephrine transporter, sequence (P23975 whole entry): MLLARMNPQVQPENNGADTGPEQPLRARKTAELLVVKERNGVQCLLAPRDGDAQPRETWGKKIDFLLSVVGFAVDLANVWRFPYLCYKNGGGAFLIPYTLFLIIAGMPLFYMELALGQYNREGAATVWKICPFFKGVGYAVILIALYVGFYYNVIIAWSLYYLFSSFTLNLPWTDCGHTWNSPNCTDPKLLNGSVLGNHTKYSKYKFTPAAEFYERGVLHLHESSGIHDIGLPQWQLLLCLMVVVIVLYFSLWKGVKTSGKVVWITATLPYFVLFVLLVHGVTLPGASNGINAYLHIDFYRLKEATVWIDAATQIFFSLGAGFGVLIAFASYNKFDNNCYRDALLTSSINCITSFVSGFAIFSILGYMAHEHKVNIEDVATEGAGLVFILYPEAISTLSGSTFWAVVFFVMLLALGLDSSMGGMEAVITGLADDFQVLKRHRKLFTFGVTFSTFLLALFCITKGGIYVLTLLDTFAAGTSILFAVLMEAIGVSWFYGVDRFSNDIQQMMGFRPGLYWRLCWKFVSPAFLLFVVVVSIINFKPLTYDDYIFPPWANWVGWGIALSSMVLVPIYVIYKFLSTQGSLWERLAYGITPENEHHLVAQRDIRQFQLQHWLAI

Take `Cc1cc(-c2nc(CN3CCNCC3)no2)cc2c1C(=O)N(Cc1ccc(OC(F)(F)F)cc1)C2` [AZD8529, 7-methyl-5-(3-piperazin-1-ylmethyl-[1,2,4]oxadiazol-5-yl)-2-(4-trifluoromethoxybenzyl)-2,3-dihydroisoindol-1-one]: in test [1], the EC50 was found to be 285 ± 20 nM. For the same molecule, the inhibition at 10 µM in test [2] is 51%. Moreover, in test [3], the IC50 stood at 4730 nM.
